Assay results of several laboratories.
Compare with care: the assays were run in different laboratories.
Target: Atypical kinase COQ8B, mitochondrial (COQ8B, Homo sapiens, UniProt Q96D53)
Sequence (Q96D53 1-544, as in one of the studies): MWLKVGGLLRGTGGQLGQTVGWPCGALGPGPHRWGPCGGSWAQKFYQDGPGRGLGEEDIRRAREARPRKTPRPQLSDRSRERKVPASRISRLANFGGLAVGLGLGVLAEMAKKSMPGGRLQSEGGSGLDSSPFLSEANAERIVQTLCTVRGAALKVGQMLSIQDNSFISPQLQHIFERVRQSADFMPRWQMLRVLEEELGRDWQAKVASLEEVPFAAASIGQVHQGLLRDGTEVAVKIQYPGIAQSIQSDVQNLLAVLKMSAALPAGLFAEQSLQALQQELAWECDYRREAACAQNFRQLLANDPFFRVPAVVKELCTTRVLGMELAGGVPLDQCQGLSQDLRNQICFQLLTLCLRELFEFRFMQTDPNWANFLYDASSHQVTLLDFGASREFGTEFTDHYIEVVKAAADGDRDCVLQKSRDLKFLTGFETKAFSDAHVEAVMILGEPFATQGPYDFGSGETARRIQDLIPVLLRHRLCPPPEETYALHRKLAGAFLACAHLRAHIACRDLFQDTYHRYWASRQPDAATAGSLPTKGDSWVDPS

SMILES | assay | setting | remaining binding
O=C(NS(=O)(=O)c1ccc(NCC2CCOCC2)c([N+](=O)[O-])c1)c1ccc(N2CCN(Cc3ccc(C(F)(F)F)cc3-c3ccc(Cl)cc3)CC2)cc1Oc1cnc2[nH]ccc2c1 | cell-free assay, competition with immobilised ligand | 1 µM | 90%
CN(C)c1nccc(-c2cnn3ncccc23)n1 | binding | 1 µM | 100%
COc1cnc(Nc2cccc(S(N)(=O)=O)c2)nc1N1CCN(c2ccccc2)CC1 | binding, competition with immobilised ligand | 1 µM | 85%
CCS(=O)(=O)c1cc2cc(C[C@@](O)(CC(C)(C)c3ccc(F)cc3C(N)=O)C(F)(F)F)[nH]c2cn1 | cell-free assay, competition with immobilised ligand | 1 µM | 100%
c1cncc(-c2cccc(Nc3nccc(NC4CCCCC4)n3)c2)c1 | binding, competition with immobilised ligand | 10 µM | 24%
Cc1nc(N2CC[C@@H](O)C2)ncc1-c1cc(C(F)(F)F)cc2[nH]ncc12 | cell-free assay, competition with immobilised ligand | 1 µM | 100%
COc1ccnn2ncc(-c3ccnc(N(C)C)n3)c12 | binding | 1 µM | 96%
CN(C(=O)c1ccccc1)c1cc(N(C)c2ccc3c(c2)CCc2ccc(C(=O)NCCN4CCOCC4)cc2C3=O)ccc1F | cell-free assay, competition with immobilised ligand | 1 µM | 100%
C=CC(=O)N1CCC(C(=O)NCC(=O)N2CCN(c3nc(-c4cnc(N)nc4C(F)F)nc(N4CCOCC4)n3)CC2)CC1 | binding, competition with immobilised ligand | 1 µM | 100%
Nc1ncc2c(n1)-c1c([nH]c3ccc(C#CC4CC4)cc13)CCCC2 | binding, competition with immobilised ligand | 1 µM | 90%
CS(=O)(=O)c1cc(C2(NC(=O)c3cncc4c3cnn4-c3ccc(F)cc3)CC2)ccn1 | cell-free assay, competition with immobilised ligand | 1 µM | 100%
CN(CCCC(F)(F)F)c1nccc(-c2cnn3ncccc23)n1 | binding | 1 µM | 84%
CNC(=O)[C@@H]1CC[C@@H](n2c(-c3ccc4cnccc4c3)nc3ccc(C(=O)NCc4cccc(C(N)=O)c4)cc32)C1 | binding, competition with immobilised ligand | 1 µM | 99%
C[C@H]1CCN(c2nccc(-c3cnn4ncccc34)n2)C1 | binding | 1 µM | 92%
C[C@@H](c1ccc(-n2cnc3c(N)ncnc32)cc1)N1CCc2nn(C)c(Cc3ccccc3)c2C1=O | binding, competition with immobilised ligand | 0.1 µM | 80%
F[C@@H]1CCN(c2nccc(-c3cnn4ncccc34)n2)C1 | binding | 1 µM | 79%
Cc1cnc(Nc2ccc(C(=O)N3CCC(N4CCCC4)CC3)cc2)nc1-c1cc2ccccc2s1 | binding, competition with immobilised ligand | 1 µM | 34%
CS(=O)(=O)N1CCCC(NC(=O)[C@H](CCC2CCCCC2)NC(=O)c2ccc(CNC(=O)c3cnc4ccccn34)cc2)C1 (stereo partly shown) | cell-free assay, competition with immobilised ligand | 0.1 µM | 100%
O=C(NCCCN1CCOCC1)c1ccc(Nc2nccc(-c3cc4ccccc4s3)n2)cc1 | binding, competition with immobilised ligand | 1 µM | 62%
N[C@H]1CCN(c2nccc(-c3cnn4ncccc34)n2)C1 | binding | 1 µM | 74%
O=C(c1ccc(Nc2ncc(Cl)c(-c3cc4ccccc4s3)n2)cc1)N1CCC(N2CCCC2)CC1 | binding, competition with immobilised ligand | 1 µM | 44%
O=C(NCC1CCOCC1)c1n[nH]cc1NC(=O)c1c(F)cccc1F | binding, competition with immobilised ligand | 1 µM | 85%
